Measurements taken from ChEMBL document CHEMBL3098124, “Design, synthesis and anti-Alzheimer properties of dimethylaminomethyl-substituted curcumin derivatives” (Bioorg Med Chem Lett, 2014).

Experiments:
[1] = test system: Radical scavenging activity; assay: Antioxidant activity assessed as DPPH free radical scavenging activity after 4 hrs; assay type: functional
Outline: (§1)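 In vitro scavenging of DPPH or galvinoxyl radicals by a literature method. IC50 reported in µM as mean ± S.E.M.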

[2] = Antioxidant activity assessed as galvinoxyl free radical scavenging activity after 19 hrs; assay type: functional; outline: as §1
[3] = biological target: Amyloid-beta precursor protein (Homo sapiens) (UniProt P05067); assay: Inhibition of amyloid beta-42 self-aggregation (unknown origin) after 1 hr by ThT fluorescence assay
Sequence of Amyloid-beta precursor protein (Homo sapiens) (P05067 whole entry): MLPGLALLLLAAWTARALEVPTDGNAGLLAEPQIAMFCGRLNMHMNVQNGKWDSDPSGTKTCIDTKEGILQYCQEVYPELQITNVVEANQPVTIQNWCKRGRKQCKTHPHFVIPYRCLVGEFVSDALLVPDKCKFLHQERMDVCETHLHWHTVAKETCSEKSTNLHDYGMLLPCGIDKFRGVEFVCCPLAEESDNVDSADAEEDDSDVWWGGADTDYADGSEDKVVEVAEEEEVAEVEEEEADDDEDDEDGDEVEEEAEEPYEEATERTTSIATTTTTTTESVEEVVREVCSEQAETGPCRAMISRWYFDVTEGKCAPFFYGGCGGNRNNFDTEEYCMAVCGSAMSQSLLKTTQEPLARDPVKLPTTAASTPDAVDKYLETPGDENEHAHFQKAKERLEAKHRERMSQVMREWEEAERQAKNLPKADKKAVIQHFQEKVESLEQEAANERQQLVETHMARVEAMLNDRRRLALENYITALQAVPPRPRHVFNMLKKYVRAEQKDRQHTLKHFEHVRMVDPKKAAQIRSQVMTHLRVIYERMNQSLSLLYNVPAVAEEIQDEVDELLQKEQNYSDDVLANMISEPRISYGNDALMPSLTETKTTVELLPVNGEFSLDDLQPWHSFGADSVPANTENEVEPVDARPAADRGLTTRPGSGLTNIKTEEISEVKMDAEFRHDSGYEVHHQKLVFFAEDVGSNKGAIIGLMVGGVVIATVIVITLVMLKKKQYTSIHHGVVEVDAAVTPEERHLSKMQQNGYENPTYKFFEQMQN
Outline: (§2)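 Aβ42 self-aggregation read by Thioflavin T fluorescence. Test concentrations were 5, 50 and 100 µM. Each result is the mean of 3 measurements ± SEM. Statistics by one-way ANOVA with Tukey's multiple comparison test against Aβ alone.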

[4] = biological target: Amyloid-beta precursor protein (Homo sapiens) (UniProt P05067); assay: Inhibition of amyloid beta-42 self-aggregation (unknown origin) at 100 uM after 1 hr by ThT fluorescence assay relative to control; outline: as §2
[5] = biological target: Amyloid-beta precursor protein (Homo sapiens) (UniProt P05067); assay: Inhibition of amyloid beta-42 self-aggregation (unknown origin) at 50 uM after 1 hr by ThT fluorescence assay relative to control; outline: as §2
[6] = Aqueous solubility of the compound; assay type: physicochemical
[7] = Chemical stability of the compound in PBS at pH 7.4 at […] measured up to 120 mins by absorption spectroscopic analysis in absence of 0.1% FBS; assay type: physicochemical; settings: buffer, pH 7.4, 2 h
Outline: (§3)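 Visible absorption at 410 nm tracked over time in phosphate-buffered solution, pH 7.4, under daylight. FBS was 0.1% for line 5 and absent for line 4. Stability expressed as A/A0, with A0 the absorbance at 0 min.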

[8] = Chemical stability of the compound in PBS at pH 7.4 at […] measured up to 120 mins by absorption spectroscopic analysis in presence of 0.1% FBS; assay type: physicochemical; settings: buffer, pH 7.4, 2 h; outline: as §3
[9] = n-octanol-water partition coefficient, log P of the compound by HPLC analysis; assay type: physicochemical
Outline: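 Experimental logP determined in an octanol–water system for two representative compounds. All other values were calculated in silico.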

Compound | IC50 [1] | IC50 [2] | other results
CN(C)Cc1cc(/C=C/C(=O)/C=C(O)/C=C/c2ccc(O)c(CN(C)C)c2)ccc1O [listing 1 of 2 here] | – | – | inhibition [3]: Dose-dependent effect; inhibition [4]: 32%; inhibition [5]: 28%
COc1cc(/C=C/C(O)=C/C(=O)/C=C/c2ccc(O)c(CN(C)C)c2)ccc1O.Cl | – | – | solubility [6]: 1200 µg/mL
COc1ccc(/C=C/C(O)=C/C(=O)/C=C/c2ccc(O)c(CN(C)C)c2)cc1OC | 29.9 µM | 27.4 µM | –
CN(C)Cc1cc(/C=C/C(=O)/C=C(O)/C=C/c2ccc(O)c(CN(C)C)c2)ccc1O [listing 2 of 2 here] | 1.6 µM | 4.9 µM | Stability [7]: Stable; Stability [8]: Stable; logP [9]: 3.48
CN(C)Cc1cc(/C=C/C(=O)/C=C(O)/C=C/c2ccc(O)c(CN(C)C)c2)ccc1O.Cl.Cl | – | – | solubility [6]: 16700 µg/mL
COc1cc(/C=C/C(O)=C/C(=O)/C=C/c2ccc(O)c(CN(C)C)c2)ccc1O | – | – | logP [9]: 3.65
COc1cc(/C=C/C(=O)CC(=O)/C=C/c2ccc(O)c(OC)c2)ccc1O | – | – | inhibition [3]: Dose-dependent effect; inhibition [4]: 29%; inhibition [5]: 24%

Second part, led by results:

IC50 [1] | IC50 [2] | Compound | other results
11.1 µM | 41.1 µM | CN(C)Cc1cc(/C=C/C(=O)/C=C(O)/C=C/c2ccc(Cl)cc2)ccc1O | –
15.1 µM | 11.9 µM | COc1ccc(/C=C/C(O)=C/C(=O)/C=C/c2ccc(O)c(CN(C)C)c2)cc1 | –
24.1 µM | 22.3 µM | CN(C)Cc1cc(/C=C/C(=O)/C=C(O)/C=C/c2ccc(F)cc2)ccc1O | –
1.5 µM | 7.6 µM | CN(C)Cc1cc(/C=C/C(=O)/C=C(O)/C=C/c2ccc(O)cc2)ccc1O | –
18.7 µM | 22 µM | Cc1ccc(/C=C/C(O)=C/C(=O)/C=C/c2ccc(O)c(CN(C)C)c2)cc1 | –
4 µM | 6.9 µM | CN(C)Cc1cc(/C=C/C(=O)/C=C(O)/C=C/c2cccc(O)c2)ccc1O | –
